From ChEMBL document CHEMBL1955816, “Nitric oxide release is not required to decrease the ulcerogenic profile of nonsteroidal anti-inflammatory drugs” (J Med Chem, 2012)

Key:
[1] = Lipophilicity, log P of the compound; assay type: physicochemical; conditions: octanol/water
Outline: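 Log P is a theoretical n-octanol/water distribution coefficient, calculated rather than measured.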

Rattus norvegicus [2] = experiment: Ulcerogenic effect in rat assessed as gastric ulcer overall length at 1.4 mmol/kg, po administered for 6 hrs; assay type: toxicity, organism-based, Stomach; conditions: in vivo
Outline: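 Rats fasted 24 h with water allowed, then given a suspension in 1.2 mL 1% methylcellulose by gavage. Controls received vehicle. At 6 h, CO2 euthanasia. Stomachs were opened along the greater curvature, rinsed and put on ice. Ulcers were counted and measured under a magnifier (≤1 mm = 1, 1–2 mm = 2, >2 mm = length). Ulcer index = summed length per stomach averaged over n = 4, ±SEM.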

[3] = biological target: T1, Prostaglandin G/H synthase 1 (Ovis aries, UniProt P05979); experiment: Inhibition of ovine COX1
T1 sequence (P05979 whole entry): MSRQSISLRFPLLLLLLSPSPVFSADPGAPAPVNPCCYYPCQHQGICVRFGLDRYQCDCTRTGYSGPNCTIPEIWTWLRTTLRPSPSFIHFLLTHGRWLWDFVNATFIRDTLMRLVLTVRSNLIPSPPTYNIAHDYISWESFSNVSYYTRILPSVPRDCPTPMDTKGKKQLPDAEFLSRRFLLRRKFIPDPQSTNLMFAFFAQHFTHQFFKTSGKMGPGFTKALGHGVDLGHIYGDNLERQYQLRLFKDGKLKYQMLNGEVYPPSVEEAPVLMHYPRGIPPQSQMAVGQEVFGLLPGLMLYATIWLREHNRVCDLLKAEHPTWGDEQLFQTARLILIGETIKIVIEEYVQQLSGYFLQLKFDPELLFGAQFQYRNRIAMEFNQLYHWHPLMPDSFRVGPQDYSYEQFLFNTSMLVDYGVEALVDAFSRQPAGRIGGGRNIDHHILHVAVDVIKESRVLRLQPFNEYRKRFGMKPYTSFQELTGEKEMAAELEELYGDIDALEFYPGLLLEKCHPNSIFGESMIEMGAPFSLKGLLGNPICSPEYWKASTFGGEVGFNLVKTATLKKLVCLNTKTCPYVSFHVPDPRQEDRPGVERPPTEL
Outline: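 Ovine COX-1 was tested in a cyclooxygenase inhibitor screening kit, following the manufacturer's procedure. Deviation from the mean was <10%.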

Rattus norvegicus [4] = experiment: Antiinflammatory activity in rat assessed as inhibition of carrageenan-induced paw edema at 0.32 mmol/kg, po after 3 hrs relative to control; assay type: functional; parameters: scale not given: the % may be the effect or the level left
Outline: (§1)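 Rats were given an oral gavage suspension in 1% methylcellulose, at doses equimolar to the parent NSAID: 0.71, 0.32 or 0.01 mmol/kg. Controls received an equal volume of vehicle. Carrageenan-induced paw edema was read 3 h after dosing. Activity is the % decrease in the inflammatory response versus the vehicle group.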

Rattus norvegicus [5] = experiment: Antiinflammatory activity in rat assessed as inhibition of carrageenan-induced paw edema at 0.71 mmol/kg, po after 3 hrs relative to control; assay type: functional; parameters: scale not given: the % may be the effect or the level left; outline: as §1
Rattus norvegicus [6] = experiment: Antiinflammatory activity in po dosed rat assessed as inhibition of carrageenan-induced paw edema after 3 hrs; assay type: functional; conditions: read-out: ID50 (the source's name); outline: as §1
Rattus norvegicus [7] = experiment: Antiinflammatory activity in rat assessed as inhibition of carrageenan-induced paw edema at 0.01 mmol/kg, po after 3 hrs relative to control; assay type: functional; parameters: scale not given: the % may be the effect or the level left; outline: as §1
Rattus norvegicus [8] = experiment: Ulcerogenic effect in rat assessed as gastric ulcer overall length at 0.08 mmol/kg, po administered for 6 hrs; assay type: toxicity, organism-based, Stomach; conditions: in vivo
Outline: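 Rats were fasted 24 h with water allowed, then dosed orally at 0.08 mmol/kg as a suspension in 1% methylcellulose. Controls received vehicle. After 6 h, animals were killed by CO2 and stomachs opened along the greater curvature, rinsed and kept on ice. Each ulcer was measured along its greatest length under a magnifier. Ulcer index is the total ulcer length per stomach averaged over n = 4, ±SEM.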

| IC50 [3] | SMILES | logP [1] | UI (Rattus norvegicus [2]) | Activity (Rattus norvegicus [4]) | Activity (Rattus norvegicus [5]) | ED50 (Rattus norvegicus [6]) | Activity (Rattus norvegicus [7]) | UI (Rattus norvegicus [8]) |
| --- | --- | --- | --- | --- | --- | --- | --- | --- |
| 6.44 µM | CC(C)Cc1ccc(C(C)C(=O)Oc2ccc(CCO)cc2)cc1 (stereo not given) | 4.6 | 3.5 mm | 63% | – | – | – | – |
| – | CC(=O)Oc1ccccc1C(=O)O [ASPIRIN] | 1.2 | 57.4 mm | – | 50% | 700 µmol/kg | – | – |
| > 100 µM | COc1ccc2c(c1)c(CC(=O)Oc1ccc(CCO)cc1)c(C)n2C(=O)c1ccc(Cl)cc1 | – | – | – | – | – | 61.3% | 9.6 mm |
| – | COc1ccc2c(c1)c(CC(=O)O)c(C)n2C(=O)c1ccc(Cl)cc1 [INDOMETHACIN] | – | – | – | – | – | 38.3% | 34.4 mm |
| 0.03 µM | CC(=O)Oc1ccccc1C(=O)Oc1ccc(CCO)cc1 | 2 | 2.6 mm | – | 58% | – | – | – |
| – | CC(C)Cc1ccc(C(C)C(=O)O)cc1 (stereo not given) [IBUPROFEN] | 3.7 | – | 50% | – | 300 µmol/kg | – | – |
